Ends that are not written are not given here. * marks the point of attachment. Octanoyl = CCCCCCCC(=O)*
How the values were obtained:
[1] = system: P. aeruginosa (ATCC 15692); test: Agar plate-based bactericidal assay; type: cell-based, Pseudomonas aeruginosa
Outline: (§1)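 Bacteria were grown aerobically overnight in BHI broth at 37°C, washed twice in PBS and suspended at 10^5 cells/mL in 10 mM sodium phosphate, pH 6.8. Suspensions were exposed to the test peptide over a range of concentrations for 2 h at 37°C, aerobically. For salt sensitivity, NaCl was added at 0–150 mM, with 25 μg/ml test peptide or 1 μg/ml reference peptide. Samples were diluted in PBS, plated on BHI agar overnight at 37°C and counted for CFU. Survival is expressed as a percentage of untreated; mean ± SD of three independent experiments.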

[2] = system: E. faecalis (ATCC 29212); test: Agar plate-based bactericidal assay; type: cell-based, Enterococcus faecalis; settings: range of ghrelin concentrations tested; data not shown
[3] = system: E. coli (ATCC 27325); test: Agar plate-based bactericidal assay; type: cell-based, Escherichia coli
Outline: as §1

[4] = system: E. coli; test: Measurement of zeta-potential of bacteria treated with peptide; parameters: species or system Escherichia coli; settings: 5 and 20 μg peptide/10^5 bacterial cells, 10 mM NaPi, 20 min, 37°C
Outline: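 Overnight E. coli cultures were washed in PBS and resuspended at 10^8 cells/mL in 10 mM sodium phosphate. Cells were added to phosphate buffer containing peptide to give 5 or 20 μg peptide per 10^5 cells, then incubated 20 min at 37°C. Zeta potential was read on a particle sizer/zetasizer, and the mean was computed by the Smoluchowski equation. Values are mean ± SD of three independent experiments.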

[5] = physiological NaCl concentration (150 mM) in 10 mM NaPi pH 6.8, AG 25 μg/ml
[6] = LL37 1 μg/ml, 10 mM NaPi pH 6.8 with NaCl 0 to 150 mM, dose-dependent

Substance	effect of NaCl on bactericidal activity (in words) [1, 5]	bactericidal effects (in words) [2]	effect of NaCl on bactericidal activity (in words) [3, 5]	effect of NaCl on bactericidal activity (in words) [1, 6]	effect on zeta-potential of E. coli (in words) [4]	effect of NaCl on bactericidal activity (in words) [3, 6]
acylated ghrelin (GSS(Octanoyl)FLSPEHQRVQQRKESKKPPAKLQPR; UniProt Q9UBU3 24-51, looked up) [AG]	decreased	neither AG nor DAG showed significant bactericidal effects	decreased			
desacylated ghrelin (GSSFLSPEHQRVQQRKESKKPPAKLQPR; Ghrelin-28 non-acylated; UniProt Q9UBU3 24-51, looked up) [DAG]		neither AG nor DAG showed significant bactericidal effects				
LL37 (LLGDFFRKSKEKIGKEFKRIVQRIKDFLRNLVPRTES; Antibacterial peptide LL-37; UniProt P49913 134-170, looked up) [reference compound]				attenuated	increased the zeta-potential of E. coli	attenuated

From PMC3402649 (Peptides, 2012)
